Assay results taken from ChEMBL document CHEMBL3124861, “Application of ProTide technology to gemcitabine: a successful approach to overcome the key cancer resistance mechanisms leads to a new agent (NUC-1031) in clinical development” (J Med Chem, 2014).

Tests used:
Assay type in all cases: functional, cell-based
L1210 = experiment: Cytostatic activity against mouse L1210 cells after 48 hrs by coulter counter analysis; conditions: L1210, 48 h
In short: (§1)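 Tumor cell proliferation assay with murine leukemia and human T-lymphoblast cells. IC50 is the concentration that inhibits proliferation by 50%. Values are means of at least two independent experiments.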

BXPC-3 = experiment: Cytostatic activity against human BxPC3 cells after 72 hrs by MTS assay; conditions: BXPC-3, 72 h
In short: (§2)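 Pancreatic carcinoma cell proliferation assay. IC50 is the concentration that inhibits tumor cell proliferation by 50%. Values are means of at least two independent experiments.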

MIA PaCa-2 = experiment: Cytostatic activity against human MIAPaCa2 cells after 72 hrs by MTS assay; conditions: MIA PaCa-2, 72 h; in short: as §2
CCRF-CEM = experiment: Cytostatic activity against human CEM cells after 72 hrs by coulter counter analysis; in short: as §1

| SMILES | IC50 (L1210) [nM] | IC50 (BXPC-3) [nM] | IC50 (MIA PaCa-2) [nM] | IC50 (CCRF-CEM) [nM] |
| --- | --- | --- | --- | --- |
| CC(C)OC(=O)[C@H](C)NP(=O)(OC[C@H]1O[C@@H](n2ccc(N)nc2=O)C(F)(F)[C@@H]1O)Oc1ccccc1 (stereo partly specified) | > 5000 | > 5000 | > 5000 | > 5000 |
| CCCCCOC(=O)[C@H](C)NP(=O)(OC[C@H]1O[C@@H](n2ccc(N)nc2=O)C(F)(F)[C@@H]1O)Oc1ccccc1 (stereo partly specified) | 24 | – | – | 80 |
| CCCCCCOC(=O)[C@H](C)NP(=O)(OC[C@H]1O[C@@H](n2ccc(N)nc2=O)C(F)(F)[C@@H]1O)Oc1ccccc1 (stereo partly specified) | 16 | – | – | 81 |
| C[C@H](NP(=O)(OC[C@H]1O[C@@H](n2ccc(N)nc2=O)C(F)(F)[C@@H]1O)Oc1ccccc1)C(=O)OCC(C)(C)C (stereo partly specified) | 390 | 360 | 1410 | 440 |
| C[C@H](NP(=O)(OC[C@H]1O[C@@H](n2ccc(N)nc2=O)C(F)(F)[C@@H]1O)Oc1ccccc1)C(=O)OC1CCCCC1 (stereo partly specified) | 600 | – | – | 420 |
| CCCCCOC(=O)C(C)(C)NP(=O)(OC[C@H]1O[C@@H](n2ccc(N)nc2=O)C(F)(F)[C@@H]1O)Oc1cccc2ccccc12 (stereo partly specified) | 160 | – | – | 130 |
